According to ChEMBL document CHEMBL1122970, “Synthesis and antitumor and antiviral activities of a series of 1-beta-D-ribofuranosyl-5-halocytosine (5-halocytidine) cyclic 3',5'-monophosphates” (1985):
“And” between values parts separate entries of the source, which are not always exact repeats. Equal values may be shown once. The source made the active and inactive calls. No cut-off for these calls is given here.

How the values were obtained:
P388 [1] = experiment: In vitro antitumor activity against P388 cell line in mice; B indicates inactive at 10e-1 mmol/L; type: functional, cell-based; settings: Mus musculus
In short: (§1)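 Cells at 1 × 10⁶ cells/mL were incubated with filter-sterilized compound in growth medium, in duplicate, at log concentrations from 1 × 10⁻⁹ to 1 × 10⁻⁴ M. After 48 h at 37 °C, Coulter counts were taken and growth was expressed as a percentage of untreated controls. ID₅₀ is the concentration giving 50% growth inhibition.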

Vaccinia virus [2] = experiment: In vitro antiviral activity against Vaccinia virus strain Elstree was evaluated in african green monkey kidney; type: functional, Orthopoxvirus vaccinia
[3] = system: Vesicular stomatitis virus; experiment: Antiviral activity against Vesicular stomatitis virus strain indiana was evaluated in african green monkey kidney; type: functional
In short: (§2)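 Confluent Vero monolayers (4 × 10⁴ cells/well, EMEM with 10% heat-inactivated newborn bovine serum, 24 h at 37 °C, 5% CO₂) were infected per well with Cox B1 200, Reo 3 470 or VSV 2 TCID₅₀ units. After 30 min adsorption, compound was added at seven 0.5-log steps, final 5 × 10⁻⁶ to 5 × 10⁻³ M, in duplicate wells. CPE was scored microscopically 0–4 at 72 h to give VR, and ED₅₀ was checked on crystal-violet-stained plates.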

Coxsackievirus B1 [4] = experiment: In vitro antiviral activity against Coxsackie B1 strain HA 201468 was evaluated in african green monkey kidney; type: functional; in short: as §2
[5] = system: Vesicular stomatitis virus; experiment: In vitro antiviral activity against Vesicular stomatitis virus strain indiana was evaluated in african green monkey kidney; type: functional; in short: as §2
Human alphaherpesvirus 2 [6] = experiment: In vitro antiviral activity against Herpes simplex virus -2 strain MS was evaluated in african green monkey kidney; type: functional
Human respirovirus 3 [7] = experiment: Antiviral activity against Para influenza virus type 3 strain C243 was evaluated in african green monkey kidney; type: functional
[8] = system: Mammalian orthoreovirus 3; experiment: Antiviral activity against Reovirus type 3 strain Abney was evaluated in african green monkey kidney; type: functional; in short: as §2
[9] = system: Mammalian orthoreovirus 3; experiment: In vitro antiviral activity against Reovirus type 3 strain Abney was evaluated in african green monkey kidney; type: functional; in short: as §2
Vaccinia virus [10] = experiment: Antiviral activity against Vaccinia virus strain Elstree was evaluated in african green monkey kidney; type: functional, Orthopoxvirus vaccinia
Coxsackievirus B1 [11] = experiment: Antiviral activity against Coxsackie B1 strain HA 201468 was evaluated in african green monkey kidney; type: functional; in short: as §2
Human alphaherpesvirus 1 [12] = experiment: In vitro antiviral activity against Herpes simplex virus -1 strain KOS was evaluated in african green monkey kidney; type: functional
Human alphaherpesvirus 2 [13] = experiment: Antiviral activity against Herpes simplex virus -2 strain MS was evaluated in african green monkey kidney; type: functional
Human respirovirus 3 [14] = experiment: In vitro antiviral activity against Para influenza virus type 3 strain C243 was evaluated in african green monkey kidney; type: functional
Vero = experiment: In vitro cytotoxicity against Vero cells.; type: functional, Chlorocebus sabaeus
L1210 [15] = experiment: In vitro antitumor activity against L1210 cell line in mice; B indicates inactive at 10e-1 mmol/L; type: functional, cell-based; settings: Mus musculus; in short: as §1
Human alphaherpesvirus 1 [16] = experiment: Antiviral activity against Herpes simplex virus -1 strain KOS was evaluated in african green monkey kidney; type: functional
P388 [17] = experiment: In vitro antitumor activity against P388 cell line in mice.; type: functional, Mus musculus; in short: as §1
L1210 [18] = experiment: In vitro antitumor activity against L1210 cell line in mice.; type: functional, Mus musculus; in short: as §1
Human alphaherpesvirus 1 [19] = experiment: Antiviral activity against Herpes simplex virus -1 strain MS was evaluated in african green monkey kidney; type: functional

| SMILES | ID50 (P388 [1]) | Virus rating (Vaccinia virus [2]) | ED50 [3] [µM] | Virus rating (Coxsackievirus B1 [4]) | Virus rating [5] | Virus rating (Human alphaherpesvirus 2 [6]) | ED50 (Human respirovirus 3 [7]) [µM] | ED50 [8] [µM] | Virus rating [9] | ED50 (Vaccinia virus [10]) [µM] | ED50 (Coxsackievirus B1 [11]) [µM] | Virus rating (Human alphaherpesvirus 1 [12]) | ED50 (Human alphaherpesvirus 2 [13]) [µM] | Virus rating (Human respirovirus 3 [14]) | Cytotoxicity (Vero) | ID50 (L1210 [15]) | ED50 (Human alphaherpesvirus 1 [16]) [µM] | ID50 (P388 [17]) [µM] | ID50 (L1210 [18]) [µM] | ED50 (Human alphaherpesvirus 1 [19]) [µM] |
| --- | --- | --- | --- | --- | --- | --- | --- | --- | --- | --- | --- | --- | --- | --- | --- | --- | --- | --- | --- | --- |
| N.Nc1nc(=O)n([C@@H]2O[C@@H]3CO[PH](O)(O)O[C@H]3[C@H]2O)cc1Br | inactive | 0.1 | > 5000 | 0 | 0 | 0.2 | > 5000 | > 5000 | 0 | 5000 | > 5000 | 0.1 | 5000 | 0 | 2 mM l-1 and 5 mM l-1 | inactive | > 5000 | – | – | – |
| N.Nc1nc(=O)n([C@@H]2O[C@@H]3CO[PH](O)(O)O[C@H]3[C@H]2O)cc1I | inactive | 0 | > 5000 | 0 | 0.2 | 0 | > 5000 | > 5000 | 0 | > 5000 | > 5000 | 0 | > 5000 | 0 | 2 mM l-1 and 5 mM l-1 | inactive | > 5000 | – | – | – |
| Cl.Nc1nc(=O)n([C@@H]2O[C@H](CO)[C@@H](O)[C@H]2O)cc1F | – | 1.3 | – | – | – | 2.1 | 130 | – | – | 5e-05 | – | 1 | < 0.5 | 0.8 | – | – | 20 | 3 | 2.6 | – |
| Nc1nc(=O)[nH]cc1F [FLUCYTOSINE] | inactive | 0 | – | – | – | 0.5 | > 5000 | – | – | > 5000 | – | 0 | > 5000 | 0.4 | 5 mM | inactive | > 5000 | – | – | – |
| Nc1nc(=O)n([C@@H]2O[C@H](COP(=O)(O)O)[C@@H](O)[C@H]2O)cc1F | – | 1.4 | – | – | – | 2 | 20 | – | – | 9e-05 | – | 1.2 | < 0.5 | 1 | – | – | – | 3.1 | 3.4 | 20 |
| N.Nc1nc(=O)n([C@@H]2O[C@@H]3CO[PH](O)(O)O[C@H]3[C@H]2O)cc1Cl | inactive | 0 | > 5000 | 0 | 0 | 0.1 | > 5000 | > 5000 | 0 | > 5000 | > 5000 | 0 | > 5000 | 0 | 5 mM | inactive | > 5000 | – | – | – |
| Nc1ccn([C@@H]2O[C@H](CO)[C@@H](O)[C@@H]2O)c(=O)n1 [CYTARABINE] | – | 2.8 | – | – | – | 2.7 | > 500 | – | – | 0.34 | – | 2.7 | 1.1 | 0 | 0.0005 mM | – | 0.34 | 1.2 | 2.5 | – |
| N.Nc1nc(=O)n([C@@H]2O[C@@H]3CO[PH](O)(O)O[C@H]3[C@H]2O)cc1F | – | 0.6 | 5000 | 0 | 0.2 | 0.9 | > 5000 | > 5000 | 0 | 290 | > 5000 | 0.6 | 92 | 0.1 | 0.2 mM l-1 and 0.5 mM l-1 | – | 220 | 0.31 | 0.31 | – |
